Reference: ChEMBL document CHEMBL1122411 (J Med Chem, 1983)

Tests used:
[1] = biological target: Dihydrofolate reductase (Lactobacillus casei) (UniProt P00381); settings: Lacticaseibacillus casei
[2] = species: Mus musculus; assay: Percentage increase in life span after 14-22 days; type: functional
Summary of the method: (§1)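 Male B6D2F1J mice (20–25 g), randomized after i.p. inoculation with 10^5 L1210 ascitic leukemia cells on day 0. Drug in water, pH 7.5–8.0, given i.p. on a q2d×5, qd×9 (from day 1) or b.i.d.×10 schedule; 5 mice per group. %ILS = [(T/C) − 1]100 from median survival days of treated versus control mice. Range is survival days.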

[3] = species: Mus musculus; assay: Percentage increase in life span after 12-20 days; type: functional
Summary of the method: as §1

[4] = test system: Mus musculus; assay: Weight change on day 7 in L1210 Lymphoid Leukemia in mice at a dose of 40 mg/kg/day (qdx9); type: functional
Summary of the method: (§2)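 Male B6D2F1J mice (20–25 g) were inoculated i.p. with 10⁵ L1210 ascites cells on day 0 and randomized into groups of 5. Drug in water at pH 7.5–8.0 was given i.p. daily for 9 days (qd×9) from day 1. Animals were weighed after 7 days, and the % body-weight change was recorded under a standard NCI protocol.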

[5] = test system: Mus musculus; assay: Toxicity in mice after 10-22 days at a dose of 40 mg/kg/day; value is 15/9; type: functional
[6] = Tested for substrate activity of compound for Carboxypeptidase G1; parameters: species or system Mus musculus
Summary of the method: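 Cleavage by carboxypeptidase G₁ was followed as the A320 change on release of the pteroate. Conditions were 37 °C in 0.05 M potassium phosphate, pH 6.7, with 100 μM ZnSO₄. Enzyme was diluted in 1% BSA to give ΔA320 of 0.02–0.2/min. Km and Vmax came from Lineweaver-Burk plots. Ki came from competitive runs varying analogue against fixed MTX, or vice versa.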

[7] = test system: Mus musculus; assay: Weight change on day 7 in L1210 Lymphoid Leukemia in mice at a dose of 4 mg/kg/day (1dx9); type: functional
Summary of the method: (§3)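 Male B6D2F₁J mice (20–25 g) bearing ip L1210 ascites (10⁵ cells, day 0) were used, 5 per group. Drug was given ip in water at pH 7.5–8.0 from day 1 on q2d×5, qd×9 or b.i.d.×10 schedules. Animals were weighed after 7 days and percent weight change recorded.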

[8] = biological target: Dihydrofolate reductase (Lactobacillus casei) (UniProt P00381); settings: Lacticaseibacillus casei; remark: listed apart in the source
[9] = test system: Mus musculus; assay: Toxicity in mice after 10-23 days at a dose of 40 mg/kg/day; value is 21/9; type: functional
[10] = biological target: T1, Dihydrofolate reductase (Mus musculus) (UniProt P00375)
T1 sequence (whole entry): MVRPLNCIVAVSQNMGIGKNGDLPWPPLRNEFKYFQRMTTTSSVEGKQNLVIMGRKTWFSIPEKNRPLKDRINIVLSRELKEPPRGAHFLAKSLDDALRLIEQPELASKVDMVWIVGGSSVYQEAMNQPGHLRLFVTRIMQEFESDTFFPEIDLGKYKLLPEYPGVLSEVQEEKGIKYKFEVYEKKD

[11] = species: Mus musculus; assay: Percentage increase in life span after 13-18 days; type: functional
Summary of the method: as §1

[12] = test system: Mus musculus; assay: Weight change on day 7 in L1210 Lymphoid Leukemia in mice at a dose of 2 mg/kg/day (1dx9); type: functional
Summary of the method: as §3

[13] = species: Mus musculus; assay: Percentage increase in life span after 10-24 days; type: functional
Summary of the method: as §1

[14] = species: Mus musculus; assay: Percentage increase in life span after 10-23 days; type: functional
Summary of the method: as §1

[15] = test system: Mus musculus; assay: Toxicity in mice after 12-20 days at a dose of 4 mg/kg/day; value is 13/8.5; type: functional
[16] = test system: Mus musculus; assay: Weight change on day 7 in L1210 Lymphoid Leukemia in mice at a dose of 20 mg/kg/day (qdx9); type: functional
Summary of the method: as §3

[17] = species: Mus musculus; assay: Percentage increase in life span after 11-16 days; type: functional
Summary of the method: as §1

[18] = test system: Mus musculus; assay: Toxicity in mice after 14-22 days at a dose of 8 mg/kg/day; value is 14/8.5; type: functional
[19] = species: Mus musculus; assay: Percentage increase in life span after 10-22 days; type: functional
Summary of the method: as §1

[20] = test system: Mus musculus; assay: Weight change on day 7 in L1210 Lymphoid Leukemia in mice at a dose of 8 mg/kg/day (1dx9); type: functional
Summary of the method: as §2

[21] = biological target: T1, Dihydrofolate reductase (Mus musculus); assay: Binding affinity to Dihydrofolate reductase of L1210 cell line using [H]MTX as radioligand; type: cell-based
Summary of the method: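 Competitive [³H]MTX binding to dihydrofolate reductase from L1210 leukemia. Ascites cells from tumor-bearing mice were washed and lysed before use. The assay ran at 37 °C in 0.1 M potassium phosphate, pH 6.8. ID₅₀ was read as inhibition of radioligand binding, with MTX included in each experiment.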

[22] = test system: L1210; assay: Cytotoxicity against L1210 cells; type: functional; settings: Mus musculus, read-out: ID50 (the source's name)
[23] = test system: Mus musculus; assay: Toxicity in mice after 11-16 days at a dose of 2 mg/kg/day; value is 12/8.5; type: functional
[24] = test system: Mus musculus; assay: Toxicity in mice after 13-18 days at a dose of 20 mg/kg/day; value is 13/9; type: functional
[25] = test system: Carboxypeptidase G1 (Pseudomonas); assay: Tested for substrate activity of compound for Carboxypeptidase G1
[26] = test system: Mus musculus; assay: Weight change on day 7 in L1210 Lymphoid Leukemia in mice at a dose of 20 mg/kg/day (qdx5); type: functional; settings: in the assay text read “q2dx5” for “qdx5”
Summary of the method: as §3

[27] = test system: Mus musculus; assay: Toxicity in mice after 10-24 days at a dose of 20 mg/kg/day; value is 18/9; type: functional
[28] = biological target: T1, Dihydrofolate reductase (Mus musculus); assay: Binding affinity to Dihydrofolate reductase of L1210/R71 using spectrophotometric assay
Summary of the method: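 The enzyme was isolated from MTX-resistant L1210/R71 cultured cells and purified on MTX-agarose. The assay measured ΔA340 at 22 °C in 0.1 M Tris, pH 7.0, with 62 nM enzyme. Enzyme was preincubated 2 min with inhibitor and NADPH, and dihydrofolate was then added to start the reaction. ID₅₀ determined.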

Chain of Dihydrofolate reductase (Lactobacillus casei) (P00381 whole entry): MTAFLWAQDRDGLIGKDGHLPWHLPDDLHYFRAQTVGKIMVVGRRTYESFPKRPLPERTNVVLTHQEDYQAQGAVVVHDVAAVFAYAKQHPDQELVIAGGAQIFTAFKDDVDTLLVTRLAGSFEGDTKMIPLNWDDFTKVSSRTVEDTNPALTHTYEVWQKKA

CN(Cc1cnc2nc(N)nc(N)c2n1)c1ccc(C(=O)NC(CCCCC(=O)O)C(=O)O)cc1 (centres undefined)
ID50 [1]: 0.0063 µM
ILS [2]: 65%
ILS [3]: 52%
Weight change [4]: -4%
T/C [5]: 15
Ki [6]: 22 µM
Weight change [7]: 4%
ID50 [8]: 0.018 µM
T/C [9]: 21
ID50 [10]: 0.0069 µM
ILS [11]: 44%
Weight change [12]: 10%
ILS [13]: 100%
ILS [14]: 133%
T/C [15]: 13
Weight change [16]: -2%
ILS [17]: 41%
T/C [18]: 14
ILS [19]: 67%
Weight change [20]: 4%
ID50 [21]: 0.0028 µM
IC50 [22]: 0.01 µM
T/C [23]: 12
T/C [24]: 13
Km [25]: 481 µM
Vmax [25]: 0.44 min⁻¹
Weight change [26]: 6%
T/C [27]: 18
ID50 [28]: 0.039 µM
